Results as given in article PMC13424379 (Fundamental Research, 2024).

Tests used:
[1] = system: Tg (fli1a: EGFP) zebrafish; test: Zebrafish vascular injury model; format: in vivo; settings: for dose relation of the ameliorative effect on vascular injury: different concentrations, PTK787 model
In short: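 Tg(fli1a:EGFP) embryos at 24 hpf were dechorionated with 1 mg·mL⁻¹ protease E and placed 10 per well, 3 wells per group, in fish water (NaCl/KCl/CaCl2/MgSO4). Groups were vehicle (0.1% DMSO), 0.2 µg·mL⁻¹ PTK787, PTK787 plus 0.2 mg·mL⁻¹ aspirin, and PTK787 plus test compound. Exposure lasted 24 h at 28.5 °C on a 14/10 h light/dark cycle. ISV development was observed and ISV length measured.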

T1R2 = target: T1, T1R2 (Homo sapiens, UniProt Q8TE23); test: T1R2-HEMT biosensor interaction, dissociation constant; format: binding
T1 sequence (Q8TE23 20-839): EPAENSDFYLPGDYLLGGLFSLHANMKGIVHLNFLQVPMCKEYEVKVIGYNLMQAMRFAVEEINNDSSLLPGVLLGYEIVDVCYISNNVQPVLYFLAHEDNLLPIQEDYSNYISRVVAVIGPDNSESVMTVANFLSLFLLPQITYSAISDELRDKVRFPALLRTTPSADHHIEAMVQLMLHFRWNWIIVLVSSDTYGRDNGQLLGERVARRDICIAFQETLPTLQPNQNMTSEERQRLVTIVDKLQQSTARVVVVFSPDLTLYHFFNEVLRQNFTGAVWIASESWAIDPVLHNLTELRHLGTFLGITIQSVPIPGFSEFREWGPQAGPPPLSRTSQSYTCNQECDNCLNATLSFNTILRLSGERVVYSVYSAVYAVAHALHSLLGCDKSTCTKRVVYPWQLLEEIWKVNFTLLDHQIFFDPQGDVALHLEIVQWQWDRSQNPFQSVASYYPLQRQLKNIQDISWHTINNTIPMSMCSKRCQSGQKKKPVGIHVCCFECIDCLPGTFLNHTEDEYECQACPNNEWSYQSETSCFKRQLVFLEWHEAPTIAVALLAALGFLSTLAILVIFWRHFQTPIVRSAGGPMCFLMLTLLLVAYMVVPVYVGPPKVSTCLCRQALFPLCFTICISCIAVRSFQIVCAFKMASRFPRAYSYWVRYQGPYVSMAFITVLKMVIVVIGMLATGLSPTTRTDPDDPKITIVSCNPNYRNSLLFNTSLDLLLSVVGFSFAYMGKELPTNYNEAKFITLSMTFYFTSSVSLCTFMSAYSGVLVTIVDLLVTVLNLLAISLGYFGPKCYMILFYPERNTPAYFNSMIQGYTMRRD
In short: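 Recombinant T1R2 and T1R3 proteins (100 μg·mL⁻¹) were immobilised on an AlGaAs/GaAs HEMT chip at 4 °C. Test compounds in 0.5% DMSO were applied at eleven concentrations from 0.1 pmol·L⁻¹ to 1 mmol·L⁻¹. KD was derived by a linear fit of [C]/ΔI against [C], where ΔI is the current change and ΔImax the saturated current change.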

T1R3 = target: T2, T1R3 (Homo sapiens, UniProt Q7RTX0); test: T1R3-HEMT biosensor interaction, dissociation constant; format: binding
T2 sequence (Q7RTX0 21-852): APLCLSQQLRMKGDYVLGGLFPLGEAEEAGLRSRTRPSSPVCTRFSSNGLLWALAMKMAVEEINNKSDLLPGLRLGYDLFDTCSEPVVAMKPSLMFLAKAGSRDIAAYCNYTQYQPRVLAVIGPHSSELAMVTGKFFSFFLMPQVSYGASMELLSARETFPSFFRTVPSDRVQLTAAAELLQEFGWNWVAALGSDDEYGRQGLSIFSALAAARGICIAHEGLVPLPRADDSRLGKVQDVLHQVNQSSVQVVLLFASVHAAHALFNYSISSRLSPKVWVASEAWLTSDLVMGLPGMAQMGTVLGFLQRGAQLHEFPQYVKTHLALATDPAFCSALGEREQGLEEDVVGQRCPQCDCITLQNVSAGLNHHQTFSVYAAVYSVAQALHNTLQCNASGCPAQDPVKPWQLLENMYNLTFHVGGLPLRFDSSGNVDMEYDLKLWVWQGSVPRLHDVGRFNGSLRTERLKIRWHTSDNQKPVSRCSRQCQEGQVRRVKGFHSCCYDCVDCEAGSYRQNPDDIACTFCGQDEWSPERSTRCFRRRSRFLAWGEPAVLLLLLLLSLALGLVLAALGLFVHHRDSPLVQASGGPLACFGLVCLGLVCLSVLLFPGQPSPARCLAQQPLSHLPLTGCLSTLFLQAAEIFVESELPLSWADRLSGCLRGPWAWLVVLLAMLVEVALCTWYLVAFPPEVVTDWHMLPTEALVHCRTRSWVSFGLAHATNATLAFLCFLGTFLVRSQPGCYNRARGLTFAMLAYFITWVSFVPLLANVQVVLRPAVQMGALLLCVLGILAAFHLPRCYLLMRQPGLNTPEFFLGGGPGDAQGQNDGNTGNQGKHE

Tg (mpx: EGFP) zebrafish = test: Zebrafish immunocompromised model; format: in vivo; settings: for immune enhancement (number of neutrophils): compared to the model group
[2] = 25 µM·L^−1, with 0.2 µg·mL^−1 PTK787, compared with the model group

Row | Kd (T1R2) [nM] | Kd (T1R3) [nM] | SMILES | dose relation of the ameliorative effect on vascular injury [1] | effect on ISVs [1, 2] | also measured
1 | – | – | Clc1ccc(Nc2nnc(Cc3ccncc3)c3ccccc23)cc1 [PTK787, Vatalanib (PTK787) 2HCl, reference compound] | – | – | total length of ISVs ([1]; 0.2 µg·mL^−1, compared with the control group, 24 h exposure): significantly reduce; teratogenicity ([1]; 0.2 µg·mL^−1, zebrafish embryos): not teratogenic
2 | 1.06 | 0.0882 | C=C1CCC[C@]2(C)C=C3OC(=O)C(C)=C3C[C@@H]12 [atractylenolide I] | dose-dependent effects | – | effect on ISVs ([1]; 50 µM·L^−1, with 0.2 µg·mL^−1 PTK787, compared with the model group): significantly promote ISVs
3 | 0.0017 | 0.641 | COc1ccc(-c2coc3cc(O)ccc3c2=O)cc1O [calycosin] | stronger at a low dose | significantly promote ISVs | immune enhancement (number of neutrophils) (Tg (mpx: EGFP) zebrafish; 50 µM·L^−1, with 100 µg·mL^−1 vinorelbine): immune-enhancing effect
4 | 52.5 | 0.217 | C[C@@H]1CC[C@@]2(OC1)O[C@H]1C[C@H]3[C@@H]4CC=C5C[C@@H](O)C[C@@H](O)[C@]5(C)[C@H]4CC[C@]3(C)[C@H]1[C@@H]2C [ruscogenin] | stronger at medium and high doses | significantly promote ISVs | immune enhancement (number of neutrophils) (Tg (mpx: EGFP) zebrafish; 100 µM·L^−1, with 100 µg·mL^−1 vinorelbine): immune-enhancing effect
5 | – | – | CCC1=C[C@@H]2CN(C1)Cc1c([nH]c3ccccc13)[C@@](C(=O)OC)(c1cc3c(cc1OC)N(C)[C@H]1[C@@](O)(C(=O)OC)[C@H](OC(C)=O)[C@]4(CC)C=CCN5CC[C@]31[C@@H]54)C2 [vinorelbine, Vinorelbine, reference compound] | – | – | number of neutrophils in the zebrafish tail (Tg (mpx: EGFP) zebrafish; 100 µg·mL^−1, model construction): significantly reduced
